# Data: ChEMBL document CHEMBL1177847, “Combating oxidative stress in epilepsy: design, synthesis, quantum chemical studies and anticonvulsant evaluation of 1-(substituted benzylidene/ethylidene)-4-(naphthalen-1-yl)semicarbazides” (Eur J Med Chem, 2010)
# Key:
# Mus musculus [1] = assay: Neurotoxicity in ip dosed Swiss albino mouse assessed as minimum dose required to cause impair in motor coordination after 4 hrs by rotarod test; format: toxicity, organism-based; conditions: in vivo
# Summary of the method: (§1)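 Rotarod motor-impairment test in male Swiss albino mice dosed i.p. at 30, 100 or 300 mg/kg in 5% gum acacia/water. Mice that fell off the rotating rod within 30 s during pretraining were excluded. The dose at which animals fell off was recorded at 0.5 and 4 h.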
# Rattus norvegicus [2] = assay: Anticonvulsant activity against subcutaneous pentylenetetrazole-induced seizures in Wistar albino rat at 50 mg/kg, ip after 0.25 hrs; format: functional; conditions: route intraperitoneal
# Mus musculus [3] = assay: Anticonvulsant activity against maximal electroshock-induced seizures in ip dosed Swiss albino mouse assessed as minimum effective dose after 0.5 hrs; format: functional; conditions: read-out: MED
# Summary of the method: (§2)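 Male Swiss albino mice (18–25 g) received the compound suspended in 5% gum acacia/water, i.p. at 30, 100 and 300 mg/kg (one to four animals per dose). Maximal electroshock was applied at 0.5 and 4 h. Protection meant abolition of the hind limb tonic extensor component. The lowest dose protecting half or more of the mice was recorded.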
# Mus musculus [4] = assay: Neurotoxicity in ip dosed Swiss albino mouse assessed as minimum dose required to cause impair in motor coordination after 0.5 hrs by rotarod test; format: toxicity, organism-based; conditions: in vivo; summary of the method: as §1
# Rattus norvegicus [5] = assay: Anticonvulsant activity against subcutaneous pentylenetetrazole-induced seizures in Wistar albino rat at 50 mg/kg, ip after 1 hr; format: functional
# Rattus norvegicus [6] = assay: Anticonvulsant activity against subcutaneous pentylenetetrazole-induced seizures in Wistar albino rat at 50 mg/kg, ip after 0.5 hrs; format: functional
# Mus musculus [7] = assay: Anticonvulsant activity against subcutaneous pentylenetetrazole-induced seizures in ip dosed Swiss albino mouse assessed as minimum effective dose after 4 hrs; format: functional; conditions: read-out: MED
# Summary of the method: (§3)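 Male Swiss albino mice (18–25 g) were dosed i.p. with the compound in 5% gum acacia/water at 30, 100 or 300 mg/kg. Thirty minutes later they received PTZ 85 mg/kg (CD97) and were watched for seizures over 4 h. Readings at 0.5 and 4 h gave the lowest dose active in half or more of the animals. Myoclonic jerks were noted separately.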
# Mus musculus [8] = assay: Restoration of GSH peroxidase activity in subcutaneous pentylenetetrazole treated Swiss albino mouse brain assessed per mg of protein at 100 mg/kg, ip after 4 hrs; format: functional; conditions: route intraperitoneal
# Summary of the method: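 Brain homogenate came from PTZ-treated mice 4 h after 100 mg/kg i.p. dosing, using the 10500 × g supernatant. Samples were equilibrated 5 min at 25 °C, started with H2O2, and A340 was followed for 5 min. n = 6.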
# Rattus norvegicus [9] = assay: Anticonvulsant activity against subcutaneous pentylenetetrazole-induced seizures in Wistar albino rat at 50 mg/kg, ip after 2 hrs; format: functional
# Mus musculus [10] = assay: Restoration of SOD activity in subcutaneous pentylenetetrazole treated Swiss albino mouse brain assessed per mg of protein at 100 mg/kg, ip after 4 hrs; format: functional; conditions: route intraperitoneal
# Summary of the method: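 The ethanol phase of an ethanol/chloroform (5:3) extract of brain supernatant was used, from PTZ-treated mice 4 h after 100 mg/kg i.p. Superoxide was generated by xanthine–xanthine oxidase at pH 10.2 with NBT, 20 min at 25 °C. The reaction was stopped with CuCl2 and read at 560 nm. One unit gives 50% inhibition of NBT reduction; results are expressed as U/mg protein. n = 6.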
# Mus musculus [11] = assay: Anticonvulsant activity against subcutaneous pentylenetetrazole-induced seizures in ip dosed Swiss albino mouse assessed as minimum effective dose after 0.5 hrs; format: functional; conditions: read-out: MED; summary of the method: as §3
# Mus musculus [12] = assay: Anticonvulsant activity against maximal electroshock-induced seizures in ip dosed Swiss albino mouse assessed as minimum effective dose after 4 hrs; format: functional; conditions: read-out: MED; summary of the method: as §2
# Mus musculus [13] = assay: Reduction of lipid peroxidation in subcutaneous pentylenetetrazole treated Swiss albino mouse brain assessed reduction of malondialdehyde level per mg of protein at 100 mg/kg, ip after 4 hrs by TBARS assay; format: functional; conditions: route intraperitoneal
# Summary of the method: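 PTZ-treated mice were dosed at 100 mg/kg i.p. and decapitated 4 h after the last injection. Brains were homogenized in four volumes of ice-cold 50 mM Tris-HCl, pH 7.4, and spun at 3000 × g for 15 min. TBARS in the supernatant was read at 532 nm in the upper organic layer and expressed as nmol MDA/mg protein. n = 6, mean ± S.E.M.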
# Mus musculus [14] = assay: Restoration of GSH level in subcutaneous pentylenetetrazole treated Swiss albino mouse brain assessed per gram of tissue at 100 mg/kg, ip after 4 hrs; format: functional; conditions: route intraperitoneal
# Summary of the method: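 Brains were taken from PTZ-treated mice 4 h after 100 mg/kg i.p. dosing. Tissue was deproteinized with an equal volume of 10% TCA for 2 h at 4 °C and centrifuged at 2000 g for 15 min. The supernatant was mixed with 0.4 M Tris (pH 8.9) containing 0.02 M EDTA, and 0.01 M DTNB was added before spectrophotometric reading. n = 6.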
smiles,measurement,setting,value
COc1cc(/C=N/NC(=O)Nc2cccc3ccccc23)cc(OC)c1OC,Activity,Mus musculus [1],300 mg/kg
same,Activity,Rattus norvegicus [2],25%
same,minimal effective dose,Mus musculus [3],100 mg/kg
same,Activity,Mus musculus [4],300 mg/kg
same,Activity,Rattus norvegicus [5],75%
same,Activity,Rattus norvegicus [6],100%
same,minimal effective dose,Mus musculus [7],100 mg/kg
same,Activity,Mus musculus [8],1.97 U
same,Activity,Rattus norvegicus [9],50%
same,Activity,Mus musculus [10],1.77 U
same,minimal effective dose,Mus musculus [11],100 mg/kg
same,minimal effective dose,Mus musculus [12],100 mg/kg
same,Activity,Mus musculus [13],1.87 nmol
same,Activity,Mus musculus [14],24.56 µg
